Source: ChEMBL document CHEMBL1154686, “Pyrazoline bearing benzimidazoles: search for anticancer agent” (2010)

Columns and labels:
Assay type in all cases: functional
[1] = tested on: SK-OV-3; test: Growth inhibition of human SKOV3 cells after 48 hrs by SRB assay; settings: SK-OV-3, 48 h
In short: (§1)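 NCI-60 panel protocol with adherent lines. Cells were seeded at 5,000–40,000 cells/well, depending on doubling time, and pre-incubated 24 h at 37 °C, 5% CO₂. Time-zero plates were TCA-fixed at drug addition. Drugs were dissolved in DMSO and exposed for 48 h. Cells were fixed with cold TCA (final 10%) for 60 min at 4 °C, stained with 0.4% SRB in 1% acetic acid for 10 min, solubilized with 10 mM trizma base, and read at A515.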

[2] = tested on: HL-60(TB); test: Growth inhibition of human HL-60(TB) cells after 48 hrs by SRB assay; settings: HL-60, 48 h
In short: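 NCI-60 protocol: cells seeded at 5,000–40,000/well by doubling time and preincubated 24 h at 37 °C, 5% CO2. Drug, dissolved in DMSO, was added at one dose (10^-5 M) or five 10-fold dilutions, then incubated 48 h. Suspension cells were fixed with 80% TCA (final 16%) and stained with 0.4% SRB, read at 515 nm. GI50 was derived from percentage growth versus time-zero and control.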

[3] = tested on: HOP-62; test: Growth inhibition of human HOP62 cells after 48 hrs by SRB assay; settings: HOP-62, 48 h; in short: as §1
[4] = tested on: MOLT-4; test: Growth inhibition of human MOLT4 cells after 48 hrs by SRB assay; settings: MOLT-4, 48 h
In short: (§2)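 Suspension leukemia lines were run in the NCI-60 SRB format. Cells were plated at 5,000–40,000 cells/well and pre-incubated 24 h at 37 °C, 5% CO₂, with time-zero plates fixed at drug addition. Drug exposure in DMSO-derived dilutions lasted 48 h. Settled cells were fixed with 80% TCA (final 16%), stained with 0.4% SRB, solubilized in 10 mM trizma base, and read at 515 nm. Percent growth was taken relative to the time-zero and control readings.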

[5] = tested on: SN12C; test: Growth inhibition of human SN12C cells after 48 hrs by SRB assay; in short: as §1
[6] = tested on: KM12; test: Growth inhibition of human KM12 cells after 48 hrs by SRB assay; settings: KM12, 48 h; in short: as §1
[7] = tested on: SNB-19; test: Growth inhibition of human SNB19 cells after 48 hrs by SRB assay; settings: SNB-19, 48 h; in short: as §1
[8] = tested on: CAKI-1; test: Growth inhibition of human Caki1 cells after 48 hrs by SRB assay; settings: CAKI-1, 48 h; in short: as §1
[9] = tested on: UACC-257; test: Growth inhibition of human UACC257 cells after 48 hrs by SRB assay; settings: UACC-257, 48 h
In short: (§3)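 NCI 60-cell panel, five-dose format: cells plated at 5,000–40,000/well by doubling time, preincubated 24 h at 37 °C, 5% CO2; time-zero plates TCA-fixed. Compound dissolved in DMSO, five concentrations (0.01, 0.1, 1, 10, 100 µM) plus control, 48 h. Cells fixed with cold TCA, stained with 0.4% SRB in 1% acetic acid, bound dye solubilized in 10 mM trizma base, absorbance at 515 nm. GI50 taken from [(Ti–Tz)/(C–Tz)]×100 = 50.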

[10] = tested on: K562; test: Growth inhibition of human K562 cells after 48 hrs by SRB assay; settings: K562, 48 h; in short: as §2
[11] = tested on: SW-620; test: Growth inhibition of human SW620 cells after 48 hrs by SRB assay; settings: SW-620, 48 h; in short: as §3
[12] = tested on: UACC-62; test: Growth inhibition of human UACC62 cells after 48 hrs by SRB assay; settings: UACC-62, 48 h; in short: as §3
[13] = tested on: NCI-H522; test: Growth inhibition of human NCI-H522 cells after 48 hrs by SRB assay; settings: NCI-H522, 48 h; in short: as §1
[14] = tested on: OVCAR-5; test: Growth inhibition of human OVCAR5 cells after 48 hrs by SRB assay; settings: OVCAR-5, 48 h; in short: as §1
[15] = tested on: SF-539; test: Growth inhibition of human SF539 cells after 48 hrs by SRB assay; settings: SF-539, 48 h; in short: as §1
[16] = tested on: HCC 2998; test: Growth inhibition of human HCC2998 cells after 48 hrs by SRB assay; settings: HCC 2998, 48 h; in short: as §1
[17] = tested on: IGROV-1; test: Growth inhibition of human IGROV1 cells after 48 hrs by SRB assay; settings: IGROV-1, 48 h; in short: as §1
[18] = tested on: NCI-H23; test: Growth inhibition of human NCI-H23 cells after 48 hrs by SRB assay; settings: NCI-H23, 48 h; in short: as §1
[19] = tested on: SF-295; test: Growth inhibition of human SF295 cells after 48 hrs by SRB assay; settings: SF-295, 48 h; in short: as §1
[20] = tested on: OVCAR-4; test: Growth inhibition of human OVCAR4 cells after 48 hrs by SRB assay; settings: OVCAR-4, 48 h; in short: as §1
[21] = tested on: EKVX; test: Growth inhibition of human EKVX cells after 48 hrs by SRB assay; in short: as §1
[22] = tested on: SK-MEL-28; test: Growth inhibition of human SK-MEL-28 cells after 48 hrs by SRB assay; settings: SK-MEL-28, 48 h; in short: as §1
[23] = tested on: SK-MEL-5; test: Growth inhibition of human SK-MEL-5 cells after 48 hrs by SRB assay; settings: SK-MEL-5, 48 h; in short: as §1
[24] = tested on: CCRF-CEM; test: Growth inhibition of human CCRF-CEM cells after 48 hrs by SRB assay; in short: as §2
[25] = read-out: LC50 (the source's name)

Work on `COc1ccc(C2CC(c3nc4ccccc4[nH]3)=NN2c2ccccc2)cc1OC` (configuration not stated) yielded a GI50 [1] of 33.1 µM, a TGI [1] of over 100 µM and a CC50 [1, 25] of over 100 µM. The GI50 [2] was over 100 µM, the TGI [2] was over 100 µM and the CC50 [2, 25] was over 100 µM. The GI50 [3] was 19.9 µM, the TGI [3] was over 100 µM and the CC50 [3, 25] was over 100 µM. It also gave a GI50 [4] of 17.9 µM, a TGI [4] of over 100 µM and a CC50 [4, 25] of over 100 µM. The GI50 [5] was 17.3 µM, the TGI [5] was over 100 µM and the CC50 [5, 25] was over 100 µM. For the same molecule, the GI50 [6] was 5.14 µM, the TGI [6] was 19.5 µM and the CC50 [6, 25] was 52.2 µM. The GI50 [7] was 26.6 µM, the TGI [7] was over 100 µM and the CC50 [7, 25] was over 100 µM. The GI50 [8] was 3.6 µM, the TGI [8] was 24.7 µM and the CC50 [8, 25] was over 100 µM. For the same molecule, the GI50 [9] was 77.1 µM, the TGI [9] was over 100 µM and the CC50 [9, 25] was over 100 µM. The GI50 [10] was over 100 µM, the TGI [10] was over 100 µM and the CC50 [10, 25] was over 100 µM. The GI50 [11] was 6.45 µM, the TGI [11] was 23.3 µM and the CC50 [11, 25] was 65.7 µM. The GI50 [12] was 2.59 µM, the TGI [12] was over 100 µM and the CC50 [12, 25] was over 100 µM. The GI50 [13] was 5.46 µM, the TGI [13] was 34.8 µM and the CC50 [13, 25] was over 100 µM. For the same molecule, the GI50 [14] was 26.7 µM, the TGI [14] was over 100 µM and the CC50 [14, 25] was over 100 µM. The GI50 [15] was 15 µM, the TGI [15] was 38.6 µM and the CC50 [15, 25] was 99.5 µM. It also gave a GI50 [16] of 12.4 µM, a TGI [16] of 26.1 µM and a CC50 [16, 25] of 55 µM. It also gave a GI50 [17] of 0.92 µM, a TGI [17] of 19.1 µM and a CC50 [17, 25] of over 100 µM. For the same molecule, the GI50 [18] was 16 µM, the TGI [18] was over 100 µM and the CC50 [18, 25] was over 100 µM. For the same molecule, the GI50 [19] was 5.98 µM, the TGI [19] was 51.4 µM and the CC50 [19, 25] was over 100 µM. For the same molecule, the GI50 [20] was 9.31 µM, the TGI [20] was over 100 µM and the CC50 [20, 25] was over 100 µM. For the same molecule, the GI50 [21] was 9.83 µM, the TGI [21] was over 100 µM and the CC50 [21, 25] was over 100 µM. For the same molecule, the GI50 [22] was 13.1 µM, the TGI [22] was 39 µM and the CC50 [22, 25] was over 100 µM. The GI50 [23] was 2.62 µM, the TGI [23] was 15.1 µM and the CC50 [23, 25] was 67.6 µM. For the same molecule, the GI50 [24] was 2.23 µM, the TGI [24] was 6.82 µM and the CC50 [24, 25] was 88.7 µM.
